ChEMBL document CHEMBL1128281 (J Med Chem, 1995)

Key:
Rattus norvegicus [1] = assay: Pole climb escape failures of rats was determined after 1 hr of intraperitoneal administration of the compound; type: functional; conditions: ip
Procedure, shortened: (§1)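 Male Long Evans rats trained to 80% avoidance in a discrete-trial signaled pole-climb paradigm: 25 trials per 50 min session, maximum 26 s of shock per trial. Distilled water or drug was given ip, 6 per dose group, at a 60 min pretreatment. Avoidance responses and escape failures were compared with water controls. ED50 by linear regression.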

Rattus norvegicus [2] = assay: Intracranial self stimulation in rat was determined after 1 hr of intraperitoneal administration of the compound; type: functional; conditions: ip
Procedure, shortened: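 Male Wistar rats (300–400 g) with chronic electrodes in the medial forebrain bundle at the preoptic level, trained after 2 weeks of recovery to lever-press for biphasic square-wave pulse trains. Once baseline responding was stable, drug was given (3–6 per dose group) and compared with nondrug controls. ED50 was calculated by linear regression on percent change from control.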

Rattus norvegicus [3] = assay: Social interaction of rats was determined after 1 hr of intraperitoneal administration at 0.5 mg/kg; type: functional
Procedure, shortened: (§2)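 Pairs of male Wistar rats (200–275 g) were acclimated to the arena for 8 min on two days. On day 3, unfamiliar pairs were formed, six pairs per group, and dosed with drug or vehicle. Interaction time and total activity were compared by one-way ANOVA with Duncan's test.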

Mus musculus = species on record: Mus musculus; assay: Ability to inhibit apomorphine-induced climbing behavior in mice.; type: functional
Procedure, shortened: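 Male CD-1 mice (18–30 g) were adapted for 1 h in wire-mesh cages, 8 per dose group. Distilled water or drug was given ip 30 or 60 min before apomorphine 1.5 mg/kg sc.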

Rattus norvegicus [4] = species on record: Rattus norvegicus; assay: Ability to block apomorphine-induced stereotypy in rats.; type: functional
Procedure, shortened: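 Male Wistar rats (150–250 g), 6–10 per dose group, given distilled water or test drug ip; apomorphine 1.5 mg/kg sc 50 min later. Rats were placed singly in cages and scored 10 min afterwards for continuous stereotyped licking or sniffing. Inhibition was the number of animals protected versus controls. ED50 was obtained by probit analysis.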

Rattus norvegicus [5] = assay: Induction of catalepsy in rats was determined after 1 hr of intraperitoneal administration of the compound; type: functional; conditions: ip
Procedure, shortened: (§3)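 Male Wistar rats (150–250 g), 6–10 per dose group, dosed ip with distilled water or drug. Each hour for 6 h, forepaws were placed on an elevated wooden bar; remaining there 60 s counted as cataleptic.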

Rattus norvegicus [6] = assay: Pole climb avoiding activity in rats was determined after 1 hr of intraperitoneal administration of the compound; type: functional; conditions: ip; procedure, shortened: as §1
Rattus norvegicus [7] = assay: Antipsychotic efficacy of compound at intraperitoneal dose of 20 mg/kg on 1.8 (A10 units) dopamine neurons in the mesolimbic region of rat; type: functional
Procedure, shortened: (§4)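 Male Wistar rats (280–360 g) were dosed ip once daily for 21 days with compound suspended in distilled water plus 1 drop Tween 80; vehicle rats served as controls. Sampling began 2 h after the last dose under chloral hydrate anesthesia (400 mg/kg ip). Spontaneously active A9 and A10 dopamine units were counted per 12 tracks. Groups were compared by one-way ANOVA with Newman–Keuls post hoc.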

Rattus norvegicus [8] = assay: Side effect liability of compound at intraperitoneal dose of 20 mg/kg on 13.7 (A9 units)dopamine neurons in the nigrostriatal in rat; type: functional; procedure, shortened: as §4
Rattus norvegicus [9] = assay: Social interaction of rats was determined after 1 hr of intraperitoneal administration at 10 mg/kg; type: functional
Procedure, shortened: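 Pairs of male Wistar rats (200–275 g) were acclimated to the arena for 8 min on two consecutive days. On day 3, unfamiliar rats (six pairs/group) got drug or vehicle, and 30 or 60 min later they were paired and observed for 5 min. Social interaction time and total activity were compared with controls by one-way ANOVA and Duncan's test.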

Rattus norvegicus [10] = assay: Antagonistic activity administered intraperitoneally on head twitches induced by 5- HTP; type: functional; conditions: ip
Procedure, shortened: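 Male Wistar rats (180–280 g), groups of eight. L-5-HTP given ip (240 mg/10 mL distilled water with Tween 80); compounds given ip 30 min after 5-HTP. At 60 min post-5-HTP, head twitches were counted for 10 min per rat under white noise, then expressed as percent change from vehicle. Dose–response used 3–4 dose groups; ED50 by linear regression.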

Rattus norvegicus [11] = assay: Induction of catalepsy in rats was determined after 1 hr of intraperitoneal administration at 80 mg/kg; type: functional
Procedure, shortened: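 Male Wistar rats (150–250 g, 6–10/dose group) were dosed ip with compound or distilled water. Every hour for 6 h after dosing, the forepaws were placed on an elevated wooden bar, and a rat was scored cataleptic if the paws stayed on the bar for 60 s.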

[12] = target: 5-hydroxytryptamine receptor 2A (Bos taurus, UniProt Q75Z89); assay: Binding affinity against 5-hydroxytryptamine 2 receptor was determined using [ [3H]spiperone radioligand
[13] = target: Serotonin 2 (5-HT2) receptor (Rattus norvegicus, UniProt P30994+P08909+P14842); assay: Affinity for 5-hydroxytryptamine 2 receptor binding sites by its ability to displace [3H]spiperone from rat frontal cortex.
Rattus norvegicus [14] = assay: Antipsychotic efficacy of compound at intraperitoneal dose of 10 mg/kg on 6.1 (A10 units)dopamine neurons in the mesolimbic in rat; type: functional
Rattus norvegicus [15] = assay: Antipsychotic efficacy of compound at intraperitoneal dose of 5 mg/kg on 6.1 dopamine neurons in the mesolimbic (A10) units in rat; type: functional
[16] = target: Sigma non-opioid intracellular receptor 1 (Homo sapiens, UniProt Q99720); assay: Binding affinity against sigma receptor using [3H]-( +)-SKF10,047 radioligand
Rattus norvegicus [17] = assay: Side effect liability of compound at intraperitoneal dose of 10 mg/kg on 16.1 (A9 units) dopamine neurons in the nigrostriatal in rat; type: functional
[18] = target: Muscarinic acetylcholine receptor M3 (Rattus norvegicus, UniProt P08483); assay: Binding affinity against Muscarinic acetylcholine receptor using [3H]quinuclidinyl benzilate
D(1A) dopamine receptor = D(1A) dopamine receptor (Mus musculus, UniProt Q61616); assay: Binding affinity against Dopamine receptor D1 was determined using [3H]SCH-23390 radioligand
[19] = target: T1, 5-hydroxytryptamine receptor 1A (Mus musculus, UniProt Q64264); assay: Binding affinity against 5-hydroxytryptamine 1A receptor was determined using [3H]-8-OH-DPAT radioligand
T1 sequence (Q64264 whole entry): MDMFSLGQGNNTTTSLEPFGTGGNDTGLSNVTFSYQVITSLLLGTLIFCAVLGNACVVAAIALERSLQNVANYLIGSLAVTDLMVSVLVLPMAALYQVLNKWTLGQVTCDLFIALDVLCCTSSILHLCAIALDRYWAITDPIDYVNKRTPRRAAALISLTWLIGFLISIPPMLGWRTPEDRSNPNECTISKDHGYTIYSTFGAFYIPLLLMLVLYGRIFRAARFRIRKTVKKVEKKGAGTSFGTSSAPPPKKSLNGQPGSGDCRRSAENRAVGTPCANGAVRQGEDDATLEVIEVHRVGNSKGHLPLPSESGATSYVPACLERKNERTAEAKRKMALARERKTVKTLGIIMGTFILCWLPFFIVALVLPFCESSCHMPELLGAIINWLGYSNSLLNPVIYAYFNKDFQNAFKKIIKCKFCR

Rattus norvegicus [20] = assay: Intracranial self stimulation in rat was determined after 1 hr of oral administration of the compound; type: functional
Rattus norvegicus [21] = assay: Social interaction of rats was determined after 1 hr of intraperitoneal administration at 1 mg/kg; type: functional; procedure, shortened: as §2
Rattus norvegicus [22] = assay: Side effect liability of compound at intraperitoneal dose of 5 mg/kg on 16.1 (A9 units)dopamine neurons in the nigrostriatal in rat; type: functional
Rattus norvegicus [23] = assay: Induction of catalepsy in rats was determined after 2 hr of intraperitoneal administration of the compound; type: functional; conditions: ip; procedure, shortened: as §3
Rattus norvegicus [24] = assay: Antipsychotic efficacy of compound at intraperitoneal dose of 0.5 mg/kg on 6.8 (A10 units) dopamine neurons in the mesolimbic region of rat; type: functional
Rattus norvegicus [25] = assay: Social interaction of rats was determined after 1 hr of intraperitoneal administration at […]; type: functional
Rattus norvegicus [26] = assay: Side effect liability of compound at intraperitoneal dose of 0.5 mg/kg on 6.2 (A9 units)dopamine neurons in the nigrostriatal in rat; type: functional

Sequence of Muscarinic acetylcholine receptor M3 (P08483 whole entry): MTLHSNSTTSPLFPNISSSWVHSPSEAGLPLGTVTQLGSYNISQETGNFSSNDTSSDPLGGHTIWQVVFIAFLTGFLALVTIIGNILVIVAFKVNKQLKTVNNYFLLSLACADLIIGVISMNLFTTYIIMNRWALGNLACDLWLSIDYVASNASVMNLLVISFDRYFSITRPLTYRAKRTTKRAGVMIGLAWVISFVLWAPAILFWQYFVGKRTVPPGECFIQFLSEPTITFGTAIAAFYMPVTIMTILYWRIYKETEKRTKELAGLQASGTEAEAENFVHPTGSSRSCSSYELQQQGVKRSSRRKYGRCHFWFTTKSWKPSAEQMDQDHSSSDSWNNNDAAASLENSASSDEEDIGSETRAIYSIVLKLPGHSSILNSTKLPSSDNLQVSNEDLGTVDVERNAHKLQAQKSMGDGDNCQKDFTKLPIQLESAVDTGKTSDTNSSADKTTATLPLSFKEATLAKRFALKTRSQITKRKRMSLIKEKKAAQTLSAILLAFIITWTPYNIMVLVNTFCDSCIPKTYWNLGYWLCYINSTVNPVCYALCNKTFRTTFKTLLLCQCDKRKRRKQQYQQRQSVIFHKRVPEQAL
Sequence of D(1A) dopamine receptor (Q61616 whole entry): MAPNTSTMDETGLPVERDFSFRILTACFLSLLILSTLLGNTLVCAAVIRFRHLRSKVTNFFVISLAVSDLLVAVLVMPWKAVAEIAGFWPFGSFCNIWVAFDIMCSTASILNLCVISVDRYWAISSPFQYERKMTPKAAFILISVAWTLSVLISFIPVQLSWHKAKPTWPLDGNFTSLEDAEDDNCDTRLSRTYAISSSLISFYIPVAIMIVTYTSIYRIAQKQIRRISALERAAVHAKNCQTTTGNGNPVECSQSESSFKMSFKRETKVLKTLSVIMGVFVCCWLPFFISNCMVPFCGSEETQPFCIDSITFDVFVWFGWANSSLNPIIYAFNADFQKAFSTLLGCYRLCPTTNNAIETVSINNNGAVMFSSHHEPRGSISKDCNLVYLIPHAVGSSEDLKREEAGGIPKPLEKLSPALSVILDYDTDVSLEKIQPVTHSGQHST
Sequence of Sigma non-opioid intracellular receptor 1 (Q99720 whole entry): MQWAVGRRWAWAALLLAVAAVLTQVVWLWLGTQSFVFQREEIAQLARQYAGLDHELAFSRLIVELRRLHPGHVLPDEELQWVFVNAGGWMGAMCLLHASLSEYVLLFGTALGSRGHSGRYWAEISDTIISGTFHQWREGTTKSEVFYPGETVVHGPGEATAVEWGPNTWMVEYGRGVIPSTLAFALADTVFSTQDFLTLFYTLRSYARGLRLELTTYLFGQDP
Sequence of 5-hydroxytryptamine receptor 2A (Q75Z89 whole entry): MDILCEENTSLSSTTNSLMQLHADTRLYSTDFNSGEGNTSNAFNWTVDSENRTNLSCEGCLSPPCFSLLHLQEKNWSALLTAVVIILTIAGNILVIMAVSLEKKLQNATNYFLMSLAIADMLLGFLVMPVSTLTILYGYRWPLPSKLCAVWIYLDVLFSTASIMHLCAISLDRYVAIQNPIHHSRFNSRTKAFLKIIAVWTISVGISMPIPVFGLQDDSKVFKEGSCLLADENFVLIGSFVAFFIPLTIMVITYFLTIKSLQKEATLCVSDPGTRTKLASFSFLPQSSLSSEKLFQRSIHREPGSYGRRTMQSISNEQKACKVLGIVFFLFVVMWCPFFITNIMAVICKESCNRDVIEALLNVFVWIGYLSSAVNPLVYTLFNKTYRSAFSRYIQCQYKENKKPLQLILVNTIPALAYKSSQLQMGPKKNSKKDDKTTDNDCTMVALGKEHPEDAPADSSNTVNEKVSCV

| SMILES | ED50 (Rattus norvegicus [1]) | ED50 (Rattus norvegicus [2]) | ED50 (Mus musculus) | ED50 (Rattus norvegicus [4]) | ED50 (Rattus norvegicus [5]) | ED50 (Rattus norvegicus [6]) | ED50 (Rattus norvegicus [10]) | also measured |
| --- | --- | --- | --- | --- | --- | --- | --- | --- |
| Cc1nc2n(c(=O)c1CCN1CCC(c3noc4cc(F)ccc34)CC1)CCCC2 [RISPERIDONE] | 1.3 mg/kg | 0.13 mg/kg | 0.062 mg/kg | 3.2 mg/kg | 5.7 mg/kg | 0.48 mg/kg | – | Activity (Rattus norvegicus [3]): 27% |
| CN1CCN(C2=Nc3cc(Cl)ccc3Nc3ccccc32)CC1 [CLOZAPINE] | 29.3 mg/kg | 7.4 mg/kg | – | > 40 mg/kg | – | 11.3 mg/kg | 0.43 mg/kg | Change (Rattus norvegicus [7]): -79%; Change (Rattus norvegicus [8]): 37%; Activity (Rattus norvegicus [9]): 39%; Activity (Rattus norvegicus [11]): 0% |
| COc1cc(C(C)=O)ccc1OCCCN1CCC(c2noc3cc(F)ccc23)CC1 [ILOPERIDONE] | 5.2 mg/kg | 0.15 mg/kg | 0.095 mg/kg | 34.8 mg/kg | 30.7 mg/kg | 0.7 mg/kg | 0.07 mg/kg | IC50 [12]: 9 nM; IC50 [13]: 9 nM; Change (Rattus norvegicus [14]): -40%; Change (Rattus norvegicus [15]): -41%; IC50 [16]: 64 nM; Change (Rattus norvegicus [17]): 45%; IC50 [18]: > 1000 nM; IC50 (D(1A) dopamine receptor): 750 nM; IC50 [19]: 210 nM; ED50 (Rattus norvegicus [20]): 1.03 mg/kg; Activity (Rattus norvegicus [21]): 31%; Change (Rattus norvegicus [22]): 81% |
| O=C(CCCN1CCC(O)(c2ccc(Cl)cc2)CC1)c1ccc(F)cc1 [HALOPERIDOL] | 0.22 mg/kg | 0.077 mg/kg | 0.11 mg/kg | 0.6 mg/kg | – | 0.043 mg/kg | 0.29 mg/kg | ED50 (Rattus norvegicus [23]): 0.65 mg/kg; Change (Rattus norvegicus [24]): -35%; Activity (Rattus norvegicus [25]): -26%; Change (Rattus norvegicus [26]): -30% |
